Activity calls are given as the source filed them. The calls are words filed in the database; no cut-off is given here.
What was measured:
[1] = target: T1, GABA-A receptor; alpha-3/beta-3/gamma-2 (Homo sapiens, UniProt P18507+P28472+P34903); experiment: Displacement of [3H]Ro-151788 from human recombinant GABA-Aalpha3 receptor plus beta3gamma2; format: protein-complex assay
T1 sequence (P18507 whole entry): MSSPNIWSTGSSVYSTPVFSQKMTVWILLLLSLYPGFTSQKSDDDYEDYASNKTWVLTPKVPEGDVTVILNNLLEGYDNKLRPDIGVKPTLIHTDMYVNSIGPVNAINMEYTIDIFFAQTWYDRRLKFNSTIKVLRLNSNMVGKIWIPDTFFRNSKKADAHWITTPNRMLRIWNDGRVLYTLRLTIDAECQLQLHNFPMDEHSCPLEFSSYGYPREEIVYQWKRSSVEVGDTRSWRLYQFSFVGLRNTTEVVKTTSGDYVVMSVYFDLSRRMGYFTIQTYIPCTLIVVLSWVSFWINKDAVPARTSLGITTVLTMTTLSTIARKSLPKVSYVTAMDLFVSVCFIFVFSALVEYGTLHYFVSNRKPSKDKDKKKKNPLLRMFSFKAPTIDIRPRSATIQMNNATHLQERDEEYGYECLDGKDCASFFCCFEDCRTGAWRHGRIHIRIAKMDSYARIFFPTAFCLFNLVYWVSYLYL
T1 sequence (P28472 whole entry): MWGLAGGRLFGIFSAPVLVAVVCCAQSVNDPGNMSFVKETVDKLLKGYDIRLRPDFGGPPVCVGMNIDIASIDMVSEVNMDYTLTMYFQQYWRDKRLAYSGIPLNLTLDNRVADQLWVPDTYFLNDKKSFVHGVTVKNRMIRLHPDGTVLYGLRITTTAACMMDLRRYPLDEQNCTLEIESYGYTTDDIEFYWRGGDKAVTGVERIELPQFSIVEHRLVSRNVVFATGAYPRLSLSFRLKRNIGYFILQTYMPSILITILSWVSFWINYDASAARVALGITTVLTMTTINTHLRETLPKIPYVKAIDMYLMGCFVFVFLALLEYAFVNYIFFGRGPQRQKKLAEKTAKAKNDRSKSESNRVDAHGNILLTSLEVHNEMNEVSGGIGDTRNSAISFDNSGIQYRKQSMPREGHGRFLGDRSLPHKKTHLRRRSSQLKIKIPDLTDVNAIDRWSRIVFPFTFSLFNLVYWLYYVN
T1 sequence (P34903 whole entry): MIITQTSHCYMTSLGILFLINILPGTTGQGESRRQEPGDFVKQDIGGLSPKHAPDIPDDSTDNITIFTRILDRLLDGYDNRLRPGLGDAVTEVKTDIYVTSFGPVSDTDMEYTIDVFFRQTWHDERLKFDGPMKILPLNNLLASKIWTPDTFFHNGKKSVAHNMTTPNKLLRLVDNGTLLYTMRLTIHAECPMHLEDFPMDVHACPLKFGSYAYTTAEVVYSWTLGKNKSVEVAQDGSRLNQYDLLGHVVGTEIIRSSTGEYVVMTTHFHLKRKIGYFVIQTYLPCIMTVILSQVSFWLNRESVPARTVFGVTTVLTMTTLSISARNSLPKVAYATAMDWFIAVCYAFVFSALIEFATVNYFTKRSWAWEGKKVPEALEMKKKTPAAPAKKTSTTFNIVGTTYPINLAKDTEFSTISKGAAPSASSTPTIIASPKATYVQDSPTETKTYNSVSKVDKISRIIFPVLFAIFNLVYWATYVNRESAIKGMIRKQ
Method in brief: (§1)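 Stably expressed human recombinant αxβ3γ2 GABAA receptors (x = 1, 3 or 5), benzodiazepine site. Competition against 1.8 nM [3H]Ro15-1788. IC50 for inhibition of binding converted to Ki by Cheng–Prusoff. Mean of 3–6 determinations.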

[2] = target: GABA-A receptor; alpha-1/beta-3/gamma-2 (Homo sapiens) (UniProt P14867+P18507+P28472); experiment: Efficacy against human recombinant GABA-Aalpha1 receptor plus beta-3-gamma-2 expressed in L(tk-) cells by whole cell patch clamp method; format: functional, cell-based
Method in brief: (§2)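 Whole-cell patch clamp on L(tk-) cells stably expressing α1β3γ2 or α3β3γ2 GABAA receptors. Test compound modulation of current evoked by a sub-maximal (EC20) GABA concentration. Means of at least seven independent experiments.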

[3] = target: T2, GABA-A receptor; alpha-1/beta-3/gamma-2 (Homo sapiens, UniProt P14867+P18507+P28472); experiment: Displacement of [3H]Ro-151788 from human recombinant GABA-Aalpha1 receptor plus beta3gamma2; format: protein-complex assay; method in brief: as §1
T2 sequence (P14867 whole entry): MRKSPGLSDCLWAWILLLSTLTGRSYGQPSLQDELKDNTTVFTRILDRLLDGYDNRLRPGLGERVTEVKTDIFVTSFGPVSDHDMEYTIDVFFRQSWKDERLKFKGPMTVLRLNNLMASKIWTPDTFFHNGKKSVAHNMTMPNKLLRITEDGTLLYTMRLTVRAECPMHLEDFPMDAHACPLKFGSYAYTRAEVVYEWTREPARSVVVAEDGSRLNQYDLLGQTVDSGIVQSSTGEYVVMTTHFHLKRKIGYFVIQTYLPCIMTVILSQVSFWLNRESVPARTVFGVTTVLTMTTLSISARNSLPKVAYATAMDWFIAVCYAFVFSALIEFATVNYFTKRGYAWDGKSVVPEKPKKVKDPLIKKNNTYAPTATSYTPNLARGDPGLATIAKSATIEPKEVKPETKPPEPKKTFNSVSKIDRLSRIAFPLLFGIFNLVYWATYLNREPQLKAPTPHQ
T2 sequence (P18507 whole entry): T1 sequence (P18507 whole entry)
T2 sequence (P28472 whole entry): T1 sequence (P28472 whole entry)

[4] = target: T3, GABA-A receptor; alpha-5/beta-3/gamma-2 (Homo sapiens, UniProt P18507+P28472+P31644); experiment: Displacement of [3H]Ro-151788 from human recombinant GABA-Aalpha5 receptor plus beta3gamma2; format: protein-complex assay; method in brief: as §1
T3 sequence (P18507 whole entry): T1 sequence (P18507 whole entry)
T3 sequence (P28472 whole entry): T1 sequence (P28472 whole entry)
T3 sequence (P31644 whole entry): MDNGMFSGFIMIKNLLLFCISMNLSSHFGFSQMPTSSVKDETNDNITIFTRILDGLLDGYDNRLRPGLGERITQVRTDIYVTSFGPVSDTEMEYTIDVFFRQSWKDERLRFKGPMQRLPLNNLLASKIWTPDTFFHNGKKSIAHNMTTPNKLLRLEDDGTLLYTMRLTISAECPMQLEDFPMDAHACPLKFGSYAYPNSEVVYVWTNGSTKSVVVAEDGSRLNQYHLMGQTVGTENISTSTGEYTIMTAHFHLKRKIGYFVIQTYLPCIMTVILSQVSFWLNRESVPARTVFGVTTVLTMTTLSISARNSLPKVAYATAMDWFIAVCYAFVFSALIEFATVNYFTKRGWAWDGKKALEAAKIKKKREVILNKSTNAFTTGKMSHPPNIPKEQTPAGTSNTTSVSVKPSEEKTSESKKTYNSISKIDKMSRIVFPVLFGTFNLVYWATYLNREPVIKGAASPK

[5] = target: GABA-A receptor; alpha-3/beta-3/gamma-2 (Homo sapiens) (UniProt P18507+P28472+P34903); experiment: Efficacy against human recombinant GABA-Aalpha3 receptor plus beta-3-gamma-2 expressed in L(tk-) cells by whole cell patch clamp method; format: functional, cell-based; method in brief: as §2
[6] = target: GABA-A receptor; alpha-5/beta-3/gamma-2 (Homo sapiens) (UniProt P18507+P28472+P31644); experiment: Efficacy against human recombinant GABA-Aalpha5 receptor plus beta-3-gamma-2 expressed in L(tk-) cells by whole cell patch clamp method; format: functional, cell-based
Method in brief: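 Human α5β3γ2 GABA-A receptors stably expressed in L(tk-) cells; whole-cell patch clamp recording. Test compound applied against the current evoked by a sub-maximal GABA concentration (EC20), and efficacy expressed as the change in that current. Values are means of at least seven independent experiments.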

Rattus norvegicus [7] = experiment: Anxiolytic activity in rat elevated plus maze assay at 3 mg/kg, po; format: functional, organism-based; set-up: dose 3 mg/kg
[8] = Bioavailability in rat; format: ADME, organism-based; conditions: in vivo
[9] = target: T4, GABA-A receptor; anion channel (Rattus norvegicus) (UniProt O09028+P15431+P18506+P18508+P19969+P20236+P23574+P23576+P28471+P28473+P30191+P62813+P63079+P63138+Q91ZM7+Q9ES14); experiment: Displacement of [3H]Ro-151788 from GABA-Aalpha receptor in rat po; format: functional
[10] = Plasma clearance in rat; format: ADME, organism-based
[11] = Half life in rat; format: ADME, organism-based; conditions: in vivo
[12] = target: T4, GABA-A receptor; anion channel (Rattus norvegicus); experiment: Receptor occupancy at BZ site of GABA-Aalpha receptor in rat at 3 mg/kg, po; format: functional, organism-based; set-up: dose 3 mg/kg
Rattus norvegicus [13] = experiment: Activity in rat beam walking assay at 100 mg/kg, po; format: functional, organism-based; set-up: dose 100 mg/kg

Compound	Ki [1] [pM]	Efficacy [2] [%]	Ki [3] [pM]	Ki [4] [pM]	Efficacy [5] [%]	Efficacy [6] [%]	Activity (Rattus norvegicus [7])	bioavailability [8] [%]	ID50 [9] [mg/kg]	clearance [10] [mL/min/kg]	half-life [11] [h]	Activity [12] [%]	Activity (Rattus norvegicus [13])
Cn1cnn2c(-c3ccc(F)c(-c4ccc(F)cc4C#N)c3)cnc2c1=O	4600	-46	2500	4800	–	–	–	–	–	–	–	–	–
Cn1ncn2c(-c3ccc(F)c(-c4ccc(F)cc4C#N)c3)cnc2c1=O	4700	-9	6500	2300	1	–	–	–	–	–	–	–	–
CC(C)(O)c1cnn2c(-c3ccc(F)c(-c4c(F)cccc4C#N)c3)cnc2n1	1500	4	600	900	65	44	–	–	–	–	–	–	–
CC(C)(O)c1ccn2c(-c3ccc(F)c(-c4cccnc4)c3)cnc2n1	–	–	1400	520	–	–	–	–	–	–	–	–	–
Cn1ccn2c(-c3ccc(F)c(-c4ccc(F)cc4C#N)c3)cnc2c1=O	1900	-27	700	390	44	–	–	–	–	–	–	–	–
CCn1ncn2c(-c3ccc(F)c(-c4ccc(F)cc4C#N)c3)cnc2c1=O	3400	-19	2400	950	-7	–	–	–	–	–	–	–	–
CCn1ccn2c(-c3ccc(F)c(-c4ccc(F)cc4C#N)c3)cnc2c1=O	900	-8	280	150	43	-4	Active	38	0.7	17	5	86	inactive
Cn1ccn2c(-c3ccc(F)c(-c4c(F)cccc4C#N)c3)cnc2c1=O	590	3	160	190	28	–	–	–	–	–	–	–	–
Cn1ccn2c(-c3ccc(F)c(-c4ccccc4C#N)c3)cnc2c1=O	700	27	530	100	51	–	–	–	–	–	–	–	–

From ChEMBL document CHEMBL1146048, “Imidazo[1,2-a]pyrazin-8-ones, imidazo[1,2-d][1,2,4]triazin-8-ones and imidazo[2,1-f][1,2,4]triazin-8-ones as alpha2/alpha3 subtype selective GABA A agonists for the treatment of anxiety” (Bioorg Med Chem Lett, 2006)
